Calls of active or inactive are those of the source. The calls are words filed in the database; no cut-off is given here.
Key:
[1] = Cytotoxicity against human HepG2.2.15 cells infected with HBV; type: cell-based, HepG2 2.2.15
How it was run: (§1)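 HepG 2.2.15 cells; IC50 is the concentration giving 50% inhibition of cytoplasmic HBV-DNA synthesis; CC50 comes from a CPE (cytopathic effect) cytotoxicity assay in the same cells. Both were derived by the Reed & Muench method, and each experiment was run at least twice separately. SI = CC50/IC50.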

[2] = Selectivity index, ratio of CC50 for human HepG2.2.15 cells to IC50 for HBV infected in human HepG2.2.15 cells; type: toxicity, cell-based; conditions: read-out: Ratio CC50/IC50; how it was run: as §1
Hepatitis B virus [3] = test: Antiviral activity against HBV infected in human HepG2.2.15 cells assessed as reduction in cytoplasmic DNA synthesis by reed and munch method; type: functional, organism-based; how it was run: as §1
[4] = Tmax in Sprague-Dawley rat at 20 mg/kg, po administered as single dose and measured after 0.25 to 24 hrs by HPLC analysis; type: ADME, organism-based; conditions: in vivo
How it was run: (§2)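 Male/female unspecified SD rats, n = 3 per group, received a single dose of TFV at 20 mg/kg by mouth or 5 mg/kg intravenously. Prodrugs were given orally at an equimolar […]. PK parameters were calculated for the released TFV and reported as means.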

[5] = Oral bioavailability in Sprague-Dawley rat at 20 mg/kg administered as single dose and measured after 0.25 to 24 hrs by HPLC analysis; type: ADME, organism-based; conditions: in vivo; how it was run: as §2
[6] = AUC(0 to infinity) in Sprague-Dawley rat at 20 mg/kg, po administered as single dose and measured after 0.25 to 24 hrs by HPLC analysis; type: ADME, organism-based; set-up: dose 20 mg/kg, time infinity, route oral; conditions: in vivo; how it was run: as §2
[7] = Clearance in Sprague-Dawley rat at 5 mg/kg, iv; type: ADME, organism-based; conditions: in vivo; how it was run: as §2
[8] = Half-life in Sprague-Dawley rat at 20 mg/kg, po administered as single dose and measured after 0.25 to 24 hrs by HPLC analysis; type: ADME, organism-based; conditions: in vivo; how it was run: as §2
[9] = Cmax in Sprague-Dawley rat at 20 mg/kg, po administered as single dose and measured after 0.25 to 24 hrs by HPLC analysis; type: ADME, organism-based; set-up: dose 20 mg/kg, route oral; conditions: in vivo; how it was run: as §2
[10] = Half-life in Sprague-Dawley rat at 5 mg/kg, iv; type: ADME, organism-based; conditions: in vivo; how it was run: as §2
[11] = AUC(0 to infinity) in Sprague-Dawley rat at 5 mg/kg, iv; type: ADME, organism-based; set-up: dose 5 mg/kg, route intravenous, time infinity; conditions: in vivo; how it was run: as §2
[12] = Toxicity against C57BL/6 mouse hydrodynamically infected with pHBV1.3 mer plasmid carrying HBV genotype D assessed as change in body weight at 0.1 to 1 mg/kg, po once daily and measured upto 6 days post treatment; type: organism-based; conditions: in vivo, 144 h
HBV genotype D [13] = test: Antiviral activity against HBV genotype D hydrodynamically infected as pHBV1.3 mer plasmid carrying viral genome in C57BL/6 mouse assessed as reduction in serum viral DNA level at 0.1 to 1 mg/kg, po once daily and measured upto 6 days post treatment by qRT-PCR analysis; type: functional, organism-based; conditions: hepatitis B virus genotype D
How it was run: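 C57BL/6 mice received the HBV 1.3mer plasmid by hydrodynamic tail-vein injection. From one day later they were dosed by oral gavage twice daily at […], with vehicle groups of 20% Kolliphor HS 15 or water; ETV was given once daily. There were 5-6 mice per group. Serum HBV DNA was measured by real-time PCR on days 0, 2, 4 and 6, and body weight was tracked over the 6 days.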

[14] = Toxicity against Pekin duck infected with HBV assessed as change in body weight at 0.2 to 0.4 mmol/kg, […] for 14 days and measured every day during compound dosing; type: organism-based; conditions: anas platyrhynchos, in vivo, po, 336 h
How it was run: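 DHBV-infected ducks, six per group, were gavaged twice daily at 0.1, 0.2 or […], with vehicle groups of 0.5% CMC-Na or water; 3TC was given orally once daily. Serum DHBV DNA was measured by real-time PCR on days 0, 7 and 14 and 3 days after dosing stopped, and body weight was monitored. Data are mean ± SD.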

Hepatitis B virus [15] = test: Antiviral activity against HBV infected in pekin duck assessed as reduction in serum viral DNA level at 0.4 mmol/kg, po once daily for 14 days and measured on days 7, 14 post treatment and on day 3 after treatment cessation by qRT-PCR analysis; type: functional, organism-based
[16] = Toxicity against Pekin duck infected with HBV assessed as change in body weight at 0.1 to 0.4 mmol/kg, po twice daily for 14 days administered via gavage and measured every day during compound dosing; type: organism-based; conditions: anas platyrhynchos, in vivo, 336 h
How it was run: (§3)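 DHBV-infected ducks, six per group, were gavaged twice daily at 0.1, 0.2 or […] or with vehicle (0.5% CMC-Na or water); 3TC was given orally once daily. Blood was collected at day 0 (pretreatment), day 7, day 14 and 3 days after cessation. Serum DHBV DNA was extracted and quantified by real-time PCR. Body weight was monitored during treatment. Comparison was against vehicle.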

Hepatitis B virus [17] = test: Antiviral activity against HBV infected in pekin duck assessed as reduction in serum viral DNA level administered via oral gavage twice daily for 14 days and measured on day 14 post treatment and on day 3 after treatment cessation by qRT-PCR analysis; type: functional, organism-based; how it was run: as §3
HBV genotype D [18] = test: Antiviral activity against HBV genotype D hydrodynamically infected as pHBV1.3 mer plasmid carrying viral genome in C57BL/6 mouse assessed as log10 reduction in serum viral DNA level at 0.10 to 0.50 mmol/kg/day, po via gavage administered as twice daily dosage and measured on day 4 post treatment by qRT-PCR analysis; type: functional, hepatitis B virus genotype D
How it was run: (§4)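 C57BL/6 mice were hydrodynamically injected with HBV 1.3mer plasmid. From one day later (day 0), they were gavaged twice daily at […] or with vehicle; ETV was given orally once daily; n = 5-6 per group. Blood was taken at days 0, 2, 4 and 6, and serum HBV DNA was measured by real-time PCR. Body weight was recorded over 6 days of treatment. Significance was set against vehicle.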

Rattus norvegicus [19] = test: Ratio of compound oral bioavailability in Sprague-Dawley rat at 45.5 mg/kg administered as single dose to TFV oral bioavailability in Sprague-Dawley rat at 20 mg/kg administered as single dose by HPLC analysis; type: ADME, organism-based; conditions: in vivo
How it was run: (§5)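 SD rats received a single oral dose at equimolar […] (TFV 20 mg/kg); intravenous TFV was given at 5 mg/kg. PK parameters were derived from plasma TFV, including oral bioavailability F; n = 3 per group.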

Hepatitis B virus [20] = test: Potency index, ratio of Lamivudine IC50 to compound IC50 for antiviral activity against HBV infected in human HepG2.2.15 cells; type: functional
Rattus norvegicus [21] = test: Ratio of compound oral bioavailability in Sprague-Dawley rat at 45.5 mg/kg administered as single dose to TDF oral bioavailability in Sprague-Dawley rat at 44.3 mg/kg administered as single dose by HPLC analysis; type: ADME, organism-based; conditions: in vivo; how it was run: as §5
HBV genotype D [22] = test: Antiviral activity against HBV genotype D hydrodynamically infected as pHBV1.3 mer plasmid carrying viral genome in C57BL/6 mouse assessed as reduction in serum viral DNA level administered via oral gavage twice daily and measured upto 6 days post treatment by qRT-PCR analysis; type: functional, organism-based; conditions: hepatitis B virus genotype D; how it was run: as §4
Hepatitis B virus [23] = test: Potency index, ratio of TFV IC50 to compound IC50 for antiviral activity against HBV infected in human HepG2.2.15 cells; type: functional

| SMILES | CC50 [1] [µM] | selectivity ratio [2] | IC50 (Hepatitis B virus [3]) [µM] | also measured |
| --- | --- | --- | --- | --- |
| CC(C)[C@H](N)C(=O)OCCOP(=O)(CO[C@H](C)Cn1cnc2c(N)ncnc21)OCCOC(=O)[C@@H](N)C(C)C | 218 | 84 | 2.6 | – |
| CC[C@H](C)[C@H](N)C(=O)OCCCOP(=O)(CO[C@H](C)Cn1cnc2c(N)ncnc21)OCCCOC(=O)[C@@H](N)[C@@H](C)CC | 315 | – | > 49.6 | – |
| C[C@H](Cn1cnc2c(N)ncnc21)OCP(=O)(O)O [TENOFOVIR ANHYDROUS] | 435 | 27 | 16 | Tmax [4]: 0.833 h; bioavailability [5]: 1.41%; AUC(0-inf) [6]: 0.888 µg·h/mL; clearance [7]: 0.321 L/h/kg; half-life [8]: 3.56 h; Cmax [9]: 0.207 µg/mL; half-life [10]: 10.2 h; AUC(0-inf) [11]: 15.8 µg·h/mL |
| CC(C)[C@H](N)C(=O)OCCCOP(=O)(CO[C@H](C)Cn1cnc2c(N)ncnc21)OCCCOC(=O)[C@@H](N)C(C)C | 51.9 | – | > 3.24 | – |
| C=C1[C@H](CO)[C@@H](O)C[C@@H]1n1cnc2c(=O)[nH]c(N)nc21.O [ENTECAVIR] | – | – | – | Activity [12]: Non-Toxic; inhibition (HBV genotype D [13]): Active |
| Nc1ccn([C@@H]2CS[C@H](CO)O2)c(=O)n1 [LAMIVUDINE] | > 218 | > 98 | 2.22 | Activity [14]: Non-Toxic; inhibition (Hepatitis B virus [15]): Active |
| CC(C)OC(=O)OCOP(=O)(CO[C@H](C)Cn1cnc2c(N)ncnc21)OCOC(=O)OC(C)C.O=C(O)/C=C/C(=O)O [TENOFOVIR DISOPROXIL FUMARATE] | 20.7 | 24 | 0.85 | Activity [16]: Non-Toxic; inhibition (Hepatitis B virus [17]): Dose-dependent effect; log(activity) (HBV genotype D [18]): 1.7 |
| CC[C@H](C)[C@H](N)C(=O)OCCOP(=O)(CO[C@H](C)Cn1cnc2c(N)ncnc21)OCCOC(=O)[C@@H](N)[C@@H](C)CC | 294 | 24 | 12.2 | – |
| CC(C)[C@H](N)C(=O)OCOP(=O)(CO[C@H](C)Cn1cnc2c(N)ncnc21)OCOC(=O)[C@@H](N)C(C)C.Cl | 57.3 | 80 | 0.71 | Ratio (Rattus norvegicus [19]): 7; Ratio IC50 (Hepatitis B virus [20]): 3; Ratio (Rattus norvegicus [21]): 3; Activity [16]: Non-Toxic; inhibition (Hepatitis B virus [17]): Dose-dependent effect; inhibition (HBV genotype D [22]): Dose-dependent effect; Ratio IC50 (Hepatitis B virus [23]): 22; log(activity) (HBV genotype D [18]): 1.1 |
| CC(C)C[C@H](N)C(=O)OCCCOP(=O)(CO[C@H](C)Cn1cnc2c(N)ncnc21)OCCCOC(=O)[C@@H](N)CC(C)C | 218 | 47 | 4.22 | – |
| CC(C)C[C@H](N)C(=O)OCCOP(=O)(CO[C@H](C)Cn1cnc2c(N)ncnc21)OCCOC(=O)[C@@H](N)CC(C)C | 218 | – | > 13 | – |
| C[C@H](Cn1cnc2c(N)ncnc21)OCP(=O)(OCCOC(=O)[C@@H](N)Cc1ccccc1)OCCOC(=O)[C@@H](N)Cc1ccccc1 | 315 | 97 | 2.93 | – |

— ChEMBL document CHEMBL4396904, “Design, Synthesis, and Anti-HBV Activity of New Bis(l-amino acid) Ester Tenofovir Prodrugs” (ACS Med Chem Lett, 2019)
